Assay results collected from several papers.
Protocols differ between the studies behind these lines.
pH: 7.4

`CCOCC(=O)N1CCC[C@H](C(=O)NCc2nc(-c3ccc(C#N)nc3)cs2)C1` has a logD of 1 (shake flask; aqueous buffer).
With `C[C@@H]1COCCN1c1cccc(-c2ccc3ncnc(Nc4ncco4)c3c2)c1` the logD was 4.2 (shake flask; aqueous buffer).
`C=CC(=O)N1CC2(CCN(c3nc4c(c(-c5c(C)ccc6[nH]ncc56)c3C#N)C[C@H]3C[C@@H]4C3(C)C)C2)C1` has a logD of 4.4.
The logD of `CNS(=O)(=O)c1ccc(Nc2ncc3cc(Cl)c(=O)n(C4CCCC4)c3n2)c(C)c1` is reported as 3.8 (shake flask; aqueous buffer; 1 h).
With `CN1CCN(c2ccc(-c3ccc4nncc(Nc5ccc(OC(F)(F)F)cc5)c4c3)cc2)CC1` the logD was 5.1 (shake flask; aqueous buffer).
`C[C@H](O)c1cnc(NS(=O)(=O)c2ccc(C(F)(F)F)c(Cl)c2)nc1` has a logD of 0.4 (shake flask; aqueous buffer).
`C=C1C[C@@]23CC[C@H]4[C@@](C)(CCC[C@@]4(C)C(=O)O[C@@H]4O[C@H](CO)[C@@H](O)[C@H](O)[C@H]4O)[C@@H]2CC[C@]1(O[C@@H]1O[C@H](CO)[C@@H](O)[C@H](O)[C@H]1O[C@@H]1O[C@H](CO)[C@@H](O)[C@H](O)[C@H]1O)C3` has a logD of -1.51 (shake flask; aqueous buffer).
`c1cc(-c2ccc3ncnc(Nc4ncco4)c3c2)nc(N2CCOCC2)n1` gave a logD of 3.4 (shake flask; aqueous buffer).
With `C=C1C[C@@]23CC[C@H]4[C@@](C)(CCC[C@@]4(C)C(=O)O[C@@H]4O[C@H](CO)[C@@H](O)[C@H](O)[C@H]4O)[C@@H]2CC[C@]1(O[C@@H]1O[C@H](CO)[C@@H](O)[C@H](O)[C@H]1O)C3` the logD was -1.45 (shake flask; aqueous buffer).
`Cc1ccc(Nc2cnnc3ccc(-c4ccc(N5CCN(C)CC5)cc4)cc23)cn1` gave a logD of 3.5 (shake flask; aqueous buffer).
`C=CC(=O)N1CC2(CCN(c3nc4c(c(-c5c(C)ccc6[nH]ncc56)c3C#N)COC(C)(C)C4)C2)C1` gave a logD of 2.8.
For `Clc1ccc(Nc2ncnc3ccc(-c4cccc(N5CCOCC5)c4)cc23)cc1`, the logD was over 4.6 (shake flask; aqueous buffer).
`N=C(CC(O)c1cc2c(F)cc(F)cc2c2cc(C(F)(F)F)ccc12)Nc1ccc(Br)cc1` (stereo not shown) gave a logD of 5.37.
`C[C@H]1CN(c2cccc(-c3ccc4ncnc(Nc5ncco5)c4c3)c2)CCO1` has a logD of over 4.3 (shake flask; aqueous buffer).
`O=C(O)c1ccc(NS(=O)(=O)c2ccc(Cl)c(Cl)c2)c2ncccc12` gave a logD of 0.9 (shake flask; aqueous buffer).
The logD of `CN(c1ncco1)c1ncnc2ccc(-c3cccc(N4CCOCC4)c3)cc12` is reported as 2.1 (shake flask; aqueous buffer).
`CC(C)NCCOCC(=O)N1CCC[C@H](C(=O)NCc2nc(-c3ccc(C(F)(F)F)cc3)cs2)C1` has a logD of 1.5 (shake flask; aqueous buffer).
`C[C@@H]1CN(c2cccc(-c3ccc4ncnc(Nc5ncco5)c4c3)c2)C[C@H](C)O1` gave a logD of over 3.6 (shake flask; aqueous buffer).
`COCC(=O)N1CCC[C@H](C(=O)NCc2nc(-c3ccc(C#N)cc3)cs2)C1` has a logD of 1.5 (shake flask; aqueous buffer).
The logD of `CCN(CC)c1ccc(C=NNC(=O)c2ccccn2)c(O)c1` is reported as 3.48 (shake flask; aqueous buffer; 24 h).
With `N#Cc1ccc(-c2csc(CNC(=O)[C@H]3CCCN(C(=O)COCCF)C3)n2)cc1` the logD was 1.6 (shake flask; aqueous buffer).
`Clc1cccc(Nc2ncnc3ccc(-c4cccc(N5CCOCC5)c4)cc23)c1` gave a logD of 5.3 (shake flask; aqueous buffer).
With `C[C@H](O)c1ccc(NS(=O)(=O)c2ccc(OCC3CCC3)c(Cl)c2)c2nn(C)cc12` the logD was 3.8 (shake flask; aqueous buffer).
`CNS(=O)(=O)c1ccc(Nc2ncc(C(F)(F)F)c([C@H]3CC[C@](C)(O)CC3)n2)c(C)c1` gave a logD of 3.6 (shake flask; aqueous buffer; 1 h).
The logD of `Cn1cc(Nc2ncnc3ccc(-c4cccc(N5CCOCC5)c4)cc23)cn1` is reported as 3.7 (shake flask; aqueous buffer).
`C[C@H](O)c1cnc(NS(=O)(=O)c2ccc(Cl)c(Cl)c2)nc1` gave a logD of 0.5 (shake flask; aqueous buffer).
With `C=CC(=O)N1CC2(CCN(c3nc4c(c(-c5cc(O)cc6ccccc56)c3C)COC(C)(C)C4)C2)C1` the logD was 4.3.
`C[C@H]1[C@@H](C(=O)NCc2nc(-c3ccc(C#N)cc3)cs2)CCCN1C(=O)[C@H]1CCC(=O)O1` gave a logD of 1.4 (shake flask; aqueous buffer).
